The values below come from article PMC3899495 (Clinical Pharmacokinetics, 2013).

Read-outs that look alike come from different tables or passages of the source.

The format of data set [1] is in vivo, human. As to conditions: single 0.4 U/kg s.c., geometric mean (CV %), n = 6; for AUC0–∞ / C max: serum, ELISA. The method, boiled down: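 Subjects grouped by screening Cockcroft–Gault creatinine clearance. Non-dialysis subjects received one 0.4 U/kg subcutaneous dose (100 U/mL) into a lifted thigh skin fold at 0800 hours. Serum was sampled pre-dose through 120 h. Concentrations were measured by validated sandwich ELISA (mouse anti-human-insulin monoclonal capture, biotinylated mouse monoclonal detection; serum LLOQ 20 pM). Parameters came from individual concentration–time curves; CL/F = dose/AUC0–∞.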

Data set [2] is described as follows: Tolerability after single dose. The data set is classed as in vivo, human. As to conditions: single 0.4 U/kg s.c. dose(s). In a few lines:
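Adults 18–85 y, BMI ≤40 kg/m2, in five renal-function groups. 0.4 U/kg s.c. into thigh: non-ESRD once; ESRD twice, post-hemodialysis and ~13 h pre-hemodialysis. In-house ≥48 h; follow-up 7–21 days after last dose. Also physical exam, biochemistry, hematology, urinalysis. AEs graded for severity and relationship; severe hypoglycemia = requiring assistance (ADA). Blood glucose sampled to 68 h (ESRD) or 120 h.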

For data set [3] the following is noted: cited from earlier work.
For data set [4] the following is noted: varying degrees of impaired hepatic function; cited from earlier work.
For data set [5] the following is noted: cited from earlier work. The source holds these as a separate data set.
Setting [6] is: mild renal impairment (CLCR 50–80 mL/min).
Setting [7] is: moderate renal impairment (CLCR 30–49 mL/min).
Setting [8] is: normal renal function (CLCR >80 mL/min).
Setting [9] is: severe renal impairment (CLCR <30 mL/min).

On to Insulin degludec, for which the “CL/F (apparent clearance, dose/AUC0–∞)” value in data set [1] (setting [6]) is 19.1 (31) mL/h/kg; in data set [1] (setting [7]), 20.5 (39) mL/h/kg; in data set [1] (setting [8]), 22.0 (32) mL/h/kg; in data set [1] (setting [9]) it was 18.9 (24) mL/h/kg. The “AUC0–∞” value in data set [1] (setting [6]) was 126,096 (49) pmol·h/L; in data set [1] (setting [7]), 117,646 (32) pmol·h/L; in data set [1] (setting [8]) it was 109,472 (26) pmol·h/L; in data set [1] (setting [9]), 127,268 (28) pmol·h/L. Moreover, the C max in data set [1] (setting [6]) is on record as 3,502 (30) pmol/L; in data set [1] (setting [7]), 3,237 (39) pmol/L; in data set [1] (setting [8]), 3,085 (28) pmol/L; in data set [1] (setting [9]), 3,918 (28) pmol/L. Besides, the severe adverse events entry in data set [2] (32 subjects exposed) is given as “None”. Besides, the severe hypoglycemic episodes result in data set [2] (all subjects) was “No severe hypoglycemic episodes”. For the same substance, the “within-subject variability in glucose-lowering effect (AUC values) compared with insulin glargine” value in data set [3] is “four-times lower”. For the same substance, the “effect of impaired hepatic function on ultra-long pharmacokinetic properties” value in data set [4] is “preserved”.
With insulin aspart, the “effect of impaired renal function on pharmacokinetics” value (“effect of impaired renal function” for short) in data set [5] was “reportedly unaffected”.
Regarding insulin detemir, the “effect of impaired renal function” value in data set [5] was “reportedly unaffected”.
In the case of insulin lispro, the “effect of impaired renal function” value in data set [5] (patients with diabetes) was “affect the pharmacokinetics”.
With regular human insulin, the “effect of impaired renal function” value in data set [5] (patients with diabetes) was “affect the pharmacokinetics”.
